Test results reported in ChEMBL document CHEMBL4049422, “Discovery of Novel Indazole Derivatives as Orally Available β3-Adrenergic Receptor Agonists Lacking Off-Target-Based Cardiovascular Side Effects” (J Med Chem, 2017).
≈ marks a conversion by molar mass, not a printed value. Calls of active or inactive are those of the source. No cut-off for these calls is given here.

Assays:
[1] = biological target: Adrenoceptor beta 3 (Callithrix jacchus) (UniProt F6XZF4); experiment: Agonist activity at beta3 adrenergic receptor in marmoset urinary bladder smooth muscle strips assessed as induction of KCl-precontracted muscle relaxation treated every 20 mins
Sequence of Adrenoceptor beta 3 (Callithrix jacchus) (F6XZF4 as listed by the source): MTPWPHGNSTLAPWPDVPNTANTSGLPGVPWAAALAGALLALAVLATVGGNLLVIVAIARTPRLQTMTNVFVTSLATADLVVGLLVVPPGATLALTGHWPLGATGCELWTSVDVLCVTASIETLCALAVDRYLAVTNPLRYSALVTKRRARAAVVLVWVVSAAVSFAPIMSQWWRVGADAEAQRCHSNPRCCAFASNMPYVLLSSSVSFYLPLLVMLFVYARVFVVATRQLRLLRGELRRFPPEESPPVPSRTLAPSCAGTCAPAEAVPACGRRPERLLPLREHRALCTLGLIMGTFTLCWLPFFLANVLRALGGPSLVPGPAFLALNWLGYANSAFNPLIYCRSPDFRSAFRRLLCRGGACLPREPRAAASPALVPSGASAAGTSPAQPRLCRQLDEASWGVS

[2] = biological target: T1, Beta-3 adrenergic receptor (Homo sapiens, UniProt P13945); experiment: Intrinsic activity at recombinant human beta3 adrenergic receptor expressed in CHO cells assessed as accumulation of cyclic AMP after 30 mins relative to isoproterenol; assay type: cell-based
Target sequence in this assay (P13945 whole entry, looked up): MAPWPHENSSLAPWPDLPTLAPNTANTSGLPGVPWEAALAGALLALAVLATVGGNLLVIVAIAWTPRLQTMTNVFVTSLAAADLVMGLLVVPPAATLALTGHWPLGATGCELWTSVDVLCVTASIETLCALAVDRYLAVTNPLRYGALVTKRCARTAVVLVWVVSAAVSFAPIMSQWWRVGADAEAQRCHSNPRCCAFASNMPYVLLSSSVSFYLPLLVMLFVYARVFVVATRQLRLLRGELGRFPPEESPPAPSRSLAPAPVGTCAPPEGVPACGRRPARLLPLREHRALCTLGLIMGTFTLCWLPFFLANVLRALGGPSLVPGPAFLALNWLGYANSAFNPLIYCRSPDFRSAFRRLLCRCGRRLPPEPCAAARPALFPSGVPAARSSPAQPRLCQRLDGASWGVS

Homo sapiens = species on record: Homo sapiens; experiment: Selectivity ratio of EC50 for recombinant human alpha1A adrenergic receptor to EC50 for recombinant human beta3 adrenergic receptor
[3] = biological target: T1, Beta-3 adrenergic receptor; experiment: Agonist activity at recombinant human beta3 adrenergic receptor expressed in CHO cells assessed as accumulation of cyclic AMP after 30 mins; assay type: cell-based
Target sequence in this assay (P13945 whole entry): as the sequence (P13945 whole entry, looked up) above

[4] = biological target: T2, Alpha-1A adrenergic receptor (Homo sapiens, UniProt P35348); experiment: Agonist activity at recombinant human alpha1A adrenergic receptor expressed in HEK293 cells assessed as intercellular Ca mobilization by Fura-2AM dye-based fluorescence assay; assay type: cell-based
T2 sequence (P35348 whole entry): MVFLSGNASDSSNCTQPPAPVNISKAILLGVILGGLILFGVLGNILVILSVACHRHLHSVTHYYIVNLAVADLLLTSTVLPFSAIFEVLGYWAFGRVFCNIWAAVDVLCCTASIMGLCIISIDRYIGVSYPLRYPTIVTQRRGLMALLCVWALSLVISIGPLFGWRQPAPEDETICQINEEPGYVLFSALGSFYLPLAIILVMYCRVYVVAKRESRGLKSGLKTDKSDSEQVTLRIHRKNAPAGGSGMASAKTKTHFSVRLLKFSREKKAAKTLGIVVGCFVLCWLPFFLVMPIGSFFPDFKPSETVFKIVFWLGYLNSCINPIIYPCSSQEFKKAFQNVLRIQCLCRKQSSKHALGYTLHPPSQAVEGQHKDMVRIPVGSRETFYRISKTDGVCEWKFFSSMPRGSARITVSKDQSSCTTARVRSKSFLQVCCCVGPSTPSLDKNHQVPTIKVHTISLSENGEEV

[5] = biological target: T2, Alpha-1A adrenergic receptor; experiment: Intrinsic activity at recombinant human alpha1A adrenergic receptor expressed in HEK293 cells assessed as intercellular Ca mobilization by Fura-2AM dye-based fluorescence assay relative to norepinephrine; assay type: cell-based; conditions: read-out: Intrinsic activity
[6] = Cmax in Sprague-Dawley rat at 5 mg/kg, po by LC-MS/MS analysis; assay type: ADME, organism-based; design: dose 5 mg/kg, route oral; conditions: in vivo
Summary of the method: (§1)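 Male Sprague-Dawley rats (n = 2 or 3) dosed orally at 5 mg/kg in saline or water (5 mL/kg). Blood taken from the subclavian vein at 0.5, 1, 2, 4, 6 and 8 h; plasma separated by centrifugation, stored at -20 °C, and drug levels measured by LC-MS/MS. Values are mean ± SD (n = 3) or the average of two experiments.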

[7] = Solubility of the compound at pH 1.2 buffer solution after 18 hrs by HPLC analysis; assay type: physicochemical
[8] = biological target: T3, Beta-1 adrenergic receptor (Homo sapiens, UniProt P08588); experiment: Intrinsic activity at recombinant human beta1 adrenergic receptor assessed as accumulation of cyclic AMP after 30 mins relative to isoproterenol; conditions: 0.5 h
T3 sequence (P08588 whole entry): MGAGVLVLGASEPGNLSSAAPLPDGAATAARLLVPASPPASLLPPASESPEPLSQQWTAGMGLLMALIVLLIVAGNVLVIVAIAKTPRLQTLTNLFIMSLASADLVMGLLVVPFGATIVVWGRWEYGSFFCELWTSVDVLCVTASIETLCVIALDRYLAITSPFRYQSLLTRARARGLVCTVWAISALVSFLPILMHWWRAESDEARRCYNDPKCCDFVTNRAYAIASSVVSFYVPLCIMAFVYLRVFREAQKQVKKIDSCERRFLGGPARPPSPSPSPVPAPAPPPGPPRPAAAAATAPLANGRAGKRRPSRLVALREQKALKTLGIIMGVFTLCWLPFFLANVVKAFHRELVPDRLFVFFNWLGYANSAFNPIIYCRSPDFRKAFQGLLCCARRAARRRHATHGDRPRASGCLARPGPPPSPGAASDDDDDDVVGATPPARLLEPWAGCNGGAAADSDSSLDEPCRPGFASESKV

[9] = Intrinsic clearance in human liver microsomes at 1 uM in presence of NADPH by LC-MS/MS analysis; assay type: ADME, microsome
Summary of the method: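 Pooled mixed-gender human liver microsomes (0.5 mg/mL) in 100 mM potassium phosphate pH 7.4 with NADPH-regenerating mix plus UDP-GA, test compound 1 µM, 15 min at 37 °C. Acetonitrile stop, LC-MS/MS. k from the remaining fraction. CLint,u is scaled with 48.8 mg protein/g liver and 25.7 g liver/kg, and corrected by fu from equilibrium dialysis (1 µM, 0.5 mg/mL, 6 h, 37 °C).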

[10] = Intrinsic clearance in Sprague-Dawley rat liver microsomes at 0.5 uM in presence of NADPH by LC-MS/MS analysis; assay type: ADME, microsome
Summary of the method: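 Pooled male Sprague-Dawley rat liver microsomes (0.5 mg/mL final) in 100 mM Tris-HCl pH 7.4 with NADPH-regenerating mix plus UDP-GA, test compound 0.5 µM, 20 min at 37 °C. Acetonitrile stop, LC-MS/MS. CLint,u is scaled with 44.8 mg protein/g liver and 40.0 g liver/kg, and corrected by fu from ultracentrifugation (160,000g, 16 h, 37 °C).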

[11] = biological target: T4, Beta-2 adrenergic receptor (Homo sapiens, UniProt P07550); experiment: Intrinsic activity at recombinant human beta2 adrenergic receptor assessed as accumulation of cyclic AMP after 30 mins relative to isoproterenol
T4 sequence (P07550 whole entry): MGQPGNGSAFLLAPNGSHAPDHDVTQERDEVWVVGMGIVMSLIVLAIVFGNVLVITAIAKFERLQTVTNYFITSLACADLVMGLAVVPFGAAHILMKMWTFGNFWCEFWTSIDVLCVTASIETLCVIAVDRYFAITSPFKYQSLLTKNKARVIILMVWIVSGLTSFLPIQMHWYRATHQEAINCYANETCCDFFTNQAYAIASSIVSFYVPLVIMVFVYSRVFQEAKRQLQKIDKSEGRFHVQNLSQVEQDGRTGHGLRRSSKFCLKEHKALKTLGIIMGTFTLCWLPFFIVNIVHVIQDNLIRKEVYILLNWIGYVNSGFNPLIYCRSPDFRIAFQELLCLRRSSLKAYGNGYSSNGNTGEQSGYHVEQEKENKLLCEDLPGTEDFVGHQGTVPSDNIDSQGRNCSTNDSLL

[12] = Solubility of the compound at pH 6.8 buffer solution after 18 hrs by HPLC analysis; assay type: physicochemical
[13] = AUC in Sprague-Dawley rat at 5 mg/kg, po by LC-MS/MS analysis; assay type: ADME, organism-based; conditions: in vivo; summary of the method: as §1
[14] = Membrane permeability in MDCK cells at 50 uM after 60 mins by LC-MS/MS analysis; assay type: ADME, cell-based, Canis lupus familiaris; conditions: dog, read-out: permeability
[15] = Half life in Sprague-Dawley rat at 5 mg/kg, po by LC-MS/MS analysis; assay type: ADME, organism-based; conditions: in vivo; summary of the method: as §1
[16] = biological target: T4, Beta-2 adrenergic receptor; experiment: Agonist activity at recombinant human beta2 adrenergic receptor expressed in CHO cells assessed as accumulation of cyclic AMP after 30 mins; assay type: cell-based
[17] = biological target: T3, Beta-1 adrenergic receptor; experiment: Agonist activity at recombinant human beta1 adrenergic receptor expressed in CHO cells assessed as accumulation of cyclic AMP after 30 mins; assay type: cell-based
CYP2D6 = CYP2D6 (Homo sapiens, UniProt P10635); experiment: Inhibition of CYP2D6 (unknown origin) at 10 uM relative to control; assay type: ADME
Sequence of CYP2D6 (P10635 whole entry): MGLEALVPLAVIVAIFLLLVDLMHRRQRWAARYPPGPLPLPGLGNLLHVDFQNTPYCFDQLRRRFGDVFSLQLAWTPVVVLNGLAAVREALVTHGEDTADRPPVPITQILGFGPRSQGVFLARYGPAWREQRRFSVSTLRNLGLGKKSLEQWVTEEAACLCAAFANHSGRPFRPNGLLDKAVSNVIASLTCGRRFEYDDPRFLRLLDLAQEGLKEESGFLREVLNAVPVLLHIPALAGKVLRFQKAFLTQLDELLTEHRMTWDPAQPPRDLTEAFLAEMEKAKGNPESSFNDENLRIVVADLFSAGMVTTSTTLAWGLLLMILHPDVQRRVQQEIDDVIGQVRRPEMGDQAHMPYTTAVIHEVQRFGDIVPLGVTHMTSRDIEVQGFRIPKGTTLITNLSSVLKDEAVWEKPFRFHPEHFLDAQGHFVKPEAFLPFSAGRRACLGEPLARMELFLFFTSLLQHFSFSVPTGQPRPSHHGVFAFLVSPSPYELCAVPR

Rattus norvegicus [18] = experiment: Cardiotoxicity in Sprague-Dawley rat assessed as decrease in mean blood pressure at 3 mg/kg, iv after 30 mins (reference value: 5.4 +/- 1.9%); assay type: toxicity, organism-based; design: scale not given: the % may be the effect or the level left; conditions: in vivo, 0.5 h
Rattus norvegicus [19] = experiment: Cardiotoxicity in Sprague-Dawley rat assessed as increase in heart beat rate at 3 mg/kg, iv after 30 mins (reference value: 1.8 +/- 0.9%); assay type: toxicity, organism-based; conditions: in vivo, 0.5 h
Rattus norvegicus [20] = experiment: Cardiotoxicity in Sprague-Dawley rat assessed as increase in mean blood pressure at 3 mg/kg, iv after 30 mins (reference value: 1 +/- 0.5%); assay type: toxicity, organism-based; conditions: in vivo, 0.5 h

SMILES | Intrinsic activity [2] | Ratio EC50 (Homo sapiens) | EC50 [3] | EC50 [4] | Emax [5] | CLint scaled at 1 µM [9] | CLint scaled at 0.5 µM [10] | further results
CC(C)NCC(O)c1ccc(O)c(O)c1 (configuration not stated) |  |  |  |  |  |  |  | Activity [1]: Active
CC(C)c1n[nH]c2cc(OCCNC[C@H](O)c3cccc(NS(C)(=O)=O)c3)ccc12 |  | > 769 |  |  | 9.1% | 193 mL/min/kg | 211 mL/min/kg | Cmax [6]: 45.2 ng/mL; solubility at 18 h [7]: 295 µM (≈ 128 µg/mL); Intrinsic activity [8]: 11.9%; Emax at 0.5 h [11]: 5.6%; solubility at 18 h [12]: 267 µM (≈ 115 µg/mL); AUC [13]: 200 ng·h/mL; Papp at 1 h, 50 µM [14]: 4.1 ×10⁻⁶ cm/s; half-life [15]: 1.62 h
Cc1n[nH]c2cc(OCCNC[C@H](O)c3cccc(NS(=O)(=O)c4ccccc4)c3)ccc12 | 85% | > 2560 | 3.9 nM | > 10000 nM | 0% | 464 mL/min/kg |  | EC50 [16]: > 10000 nM; solubility at 18 h [7]: 300 µM (≈ 140 µg/mL); Intrinsic activity [8]: 10%; Emax at 0.5 h [11]: 0%; EC50 [17]: > 10000 nM; solubility at 18 h [12]: 229 µM (≈ 107 µg/mL); Papp at 1 h, 50 µM [14]: 5.1 ×10⁻⁶ cm/s
CCc1n[nH]c2cc(OCCNC[C@H](O)c3cccc(NS(C)(=O)=O)c3)ccc12 |  | 61 |  |  | 31% | 42 mL/min/kg | 113 mL/min/kg | 
Nc1nc(CC(=O)Nc2ccc(CCNC[C@H](O)c3ccccc3)cc2)cs1 [MIRABEGRON] |  |  |  |  |  |  |  | inhibition at 10 µM (CYP2D6): 87%; Activity (Rattus norvegicus [18]): 38.3%; Activity (Rattus norvegicus [19]): 10%; Activity (Rattus norvegicus [20]): 3.5%

Second part, led by results:

Intrinsic activity [2] | Ratio EC50 (Homo sapiens) | EC50 [3] | EC50 [4] | Emax [5] | CLint scaled at 1 µM [9] | CLint scaled at 0.5 µM [10] | SMILES | further results
90% | 25 | 70 nM | 1760 nM | 27% |  |  | Cc1n[nH]c2cc(OCCNC[C@H](O)c3cccc(NS(=O)(=O)C(C)C)c3)ccc12 | 
58% | > 32 | 309 nM | > 10000 nM | 0% |  |  | Cc1n[nH]c2cc(OCCNC[C@H](O)c3cccc(NS(=O)(=O)C4CCCC4)c3)ccc12 | 
 | 10 |  |  | 71% | < 10 mL/min/kg | 103 mL/min/kg | Cc1n[nH]c2cc(OCCNC[C@H](O)c3cccc(NS(C)(=O)=O)c3)ccc12 | Cmax [6]: 107 ng/mL; solubility at 18 h [7]: 285 µM (≈ 115 µg/mL); solubility at 18 h [12]: 273 µM (≈ 110 µg/mL); AUC [13]: 542 ng·h/mL; Papp at 1 h, 50 µM [14]: 2.4 ×10⁻⁶ cm/s
72% | 29 | 43 nM | 1250 nM | 26% |  |  | Cc1n[nH]c2cc(OCCNC[C@H](O)c3cccc(NS(=O)(=O)C4CC4)c3)ccc12 | 
 | > 151 |  |  | 4% | 463 mL/min/kg | 641 mL/min/kg | CS(=O)(=O)Nc1cccc([C@@H](O)CNCCOc2ccc3c(C4CCC4)n[nH]c3c2)c1 | 
79% | 25 | 6.5 nM | 163 nM | 84% |  |  | CCCS(=O)(=O)Nc1cccc([C@@H](O)CNCCOc2ccc3c(C)n[nH]c3c2)c1 | 
